Screening data: PubChem, several laboratories
LANA-H2A inh – blocks KSHV LANA binding to histone H2A/H2B; Q9QR71; cell-free LANA-H2A/H2B peptide, fluorescence polarization; inhibition, % (concentration not given with the values); 0.6% of 320,000 active; in the data active = inhibition mostly above about 10%, no sharp cut-off; inactive = mostly below about 6.7%
Target sequence (Q9QR71 whole entry, looked up): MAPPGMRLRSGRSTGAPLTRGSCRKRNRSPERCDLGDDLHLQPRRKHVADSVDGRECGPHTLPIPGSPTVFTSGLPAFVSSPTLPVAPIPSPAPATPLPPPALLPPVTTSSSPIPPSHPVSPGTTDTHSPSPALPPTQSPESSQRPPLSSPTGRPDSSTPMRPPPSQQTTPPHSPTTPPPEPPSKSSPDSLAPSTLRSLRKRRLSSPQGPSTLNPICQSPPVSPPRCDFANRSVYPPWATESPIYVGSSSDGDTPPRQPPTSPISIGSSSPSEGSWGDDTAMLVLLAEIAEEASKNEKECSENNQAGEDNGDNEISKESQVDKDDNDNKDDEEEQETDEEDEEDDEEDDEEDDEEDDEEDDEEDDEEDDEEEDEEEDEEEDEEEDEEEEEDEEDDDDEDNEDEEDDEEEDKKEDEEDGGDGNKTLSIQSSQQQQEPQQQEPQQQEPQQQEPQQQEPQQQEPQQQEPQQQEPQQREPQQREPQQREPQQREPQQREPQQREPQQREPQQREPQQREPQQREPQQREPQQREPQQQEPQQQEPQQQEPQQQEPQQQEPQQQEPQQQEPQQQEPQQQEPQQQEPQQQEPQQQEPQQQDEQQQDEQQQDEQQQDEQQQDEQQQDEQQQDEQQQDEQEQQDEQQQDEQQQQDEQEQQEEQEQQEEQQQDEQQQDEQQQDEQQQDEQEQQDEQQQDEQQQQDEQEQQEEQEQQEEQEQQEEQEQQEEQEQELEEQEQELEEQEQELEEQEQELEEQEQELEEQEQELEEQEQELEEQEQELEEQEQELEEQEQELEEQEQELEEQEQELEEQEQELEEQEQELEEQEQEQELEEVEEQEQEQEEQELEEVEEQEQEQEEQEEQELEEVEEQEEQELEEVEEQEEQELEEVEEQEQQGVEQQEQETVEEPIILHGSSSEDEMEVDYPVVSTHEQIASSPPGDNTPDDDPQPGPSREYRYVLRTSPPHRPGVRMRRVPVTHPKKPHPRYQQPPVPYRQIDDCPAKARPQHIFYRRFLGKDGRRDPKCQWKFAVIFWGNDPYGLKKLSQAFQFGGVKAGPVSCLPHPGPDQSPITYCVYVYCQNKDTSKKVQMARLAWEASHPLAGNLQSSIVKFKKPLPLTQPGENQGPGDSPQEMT
ZTA counter – counter-screen for EBNA-1 inhibitors: inhibitors of Epstein-Barr virus ZTA; inhibition, % at 11 µM; ZTA-DNA binding, fluorescence polarization; 0.15% of 320,000 active; AID 2234; in the data active = inhibition above about 33%
EBNA-1 inhibitor – blocks EBNA-1 binding to DNA. EBNA-1 DNA binding, fluorescence polarization. inhibition, % at 14.8 µM. 0.34% of 300,000 active; in the data active = inhibition above about 28%
HNF4A DNA FP – change in binding of human HNF4 alpha to DNA; 0.3% of 360,000 active; P41235; activity change, % at 10 µM; HNF4a-FITC DNA binding, fluorescence polarization, 1 h; in the data active = activity change above about 30%, passing the limit was not always enough
CSN inh – CSN deneddylation inhibition. Q92905. Purified CSN, SCF-Nedd8-OG deneddylation, fluorescence polarization. inhibition, % at 12.5 µM. 0.38% of 360,000 active;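 active = pattern-corrected inhibition above about 35%, with an unprinted fluorescence ratio check between 0.5 and 1.5, limit read from the data, passing the limit was not always enough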
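test system = HEK293T-derived human Csn5 enzyme | amount = 0.24 nM Csn5 enzyme, final concentration | medium = Tris/NaCl/DTT buffer, pH 7.5 | schedule = 90 min reaction at room temperature | signal = FP | evaluation = inhibition of Csn5 cleavage, % | compound dosing = single dose of 12.5 µM compound with 0.25% DMSO | probe or stimulus = 10 nM SCFSkp2-Nedd8OG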
A1 inh – inhibitors of the anti-apoptotic protein A1, read as caspase activation; MEF A1-2A-BIM cells, Caspase-Glo 3/7 luminescence, 3 h; percent of clofoctol response, vehicle zero; caspase activation, % (test concentration not listed); 0.066% of 330,000 active;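 active = over half of replicate activation scores above 10%, or exactly half above 10 with the replicate mean above 10; inconclusive = replicate mean below 10 yet half the replicates above 10; inactive = over half of replicates below 10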
Each line names hits and unclear results; the compound was inactive in the other large screens; ! = repeats disagree. Shown are actives, neighbours in structure and some others; about 1.5% of the full set was active somewhere.

O=C1CC(SC(=S)C2CCCC2=O)C(=O)N1 (stereo not drawn)	none (no result: LANA-H2A inh, ZTA counter, EBNA-1 inhibitor, A1 inh)
CCc1nc(N=Nc2c(O)[nH]c3ccccc23)c2c3c(sc2n1)CCC3	A1 inh 8.9
CCCc1cc2c(=O)c(-c3cscn3)c(C(=O)OCC)oc2cc1O	none
CCOC(=O)c1csc(-c2csc(CCNC(=O)c3ccccc3)n2)n1	none (no result: LANA-H2A inh, ZTA counter, EBNA-1 inhibitor, A1 inh)
Cc1ccsc1/C=N/n1c(-c2ccncc2)n[nH]c1=S	none
Cc1cc(=O)[nH]c(-n2[nH]c3c(c2=O)CCCC3)n1	none
Cc1ccsc1/C=C(\CC(=O)O)c1nc2ccccc2o1	none
CCN1CCCc2cc(CN(CCN3CCOCC3)C(=S)Nc3cccc(OC)c3)ccc21	none
CCOC(=O)c1cc(-c2ccccc2)sc1NC(=S)Nc1cc(C)ccn1	HNF4A DNA FP 47.0
C=CCC[C@H](Cc1ccc(F)cc1)C(=O)O[C@H](CNC(=O)[C@@H](CC=C)CC(=O)N(CCO)Cc1ccccc1)c1ccccc1	LANA-H2A inh 71.3 (no result: ZTA counter, EBNA-1 inhibitor)
COc1ccccc1C1C(C(=O)c2sc(C)nc2C)=C(O)C(=O)N1CCN1CCOCC1 (stereo not drawn)	LANA-H2A inh 17
COc1ccc(C(=O)Nc2nc3ccc(OC)cc3s2)cc1	none (no result: ZTA counter, EBNA-1 inhibitor)
OC(c1ccccc1)c1ncc(-c2cccc(OCc3ccccc3)c2)[nH]1 (stereo not drawn)	none (no result: LANA-H2A inh, ZTA counter, EBNA-1 inhibitor, A1 inh)
COC(=O)CN1C(=S)N(c2ccc(OC)cc2)C(=O)/C1=C/c1ccc(OC)cc1	none
C=CCCC(=O)N1C[C@@H](CO)[C@@H](NC)C[C@H]1c1ccccc1Br	CSN inh 106.5 (no result: LANA-H2A inh, ZTA counter, EBNA-1 inhibitor, A1 inh)
COc1cc(NC(=O)c2ccccc2F)ccc1NC(=O)c1cc2ccccc2o1	A1 inh 13.8 (no result: ZTA counter, EBNA-1 inhibitor)
COc1ccc(-n2c(C)cc(/C=C3\SC(=S)N(Cc4ccco4)C3=O)c2C)cc1	HNF4A DNA FP 54
O=C1/C(=C\c2cccc(O)c2)SC(=S)N1Cc1ccccc1	none
COCCC1CCCCN1C(=O)c1cc(COc2ccc(C)nc2)on1 (stereo not drawn)	LANA-H2A inh 45
O=C(CCl)NCCN1C(=O)S/C(=C\c2cccnc2)C1=O	CSN inh 62.0
C#CCOCCOCCOCCNc1nc(N2CCN(C(=O)CCCCCCCCCCNC(=O)[C@H](CCCCN)n3cc(CCCC(=O)O)nn3)CC2)nc(N2CCN(C(=O)CCCCCCCCCCNC(=O)[C@H](CCCCN)n3cc(CCCC(=O)O)nn3)CC2)n1	none
COC(=O)C1=C(O)/C(=C\c2ccc(CNC(=O)C(=O)Nc3ccc(C)cc3)o2)N=C1C	CSN inh 36
Cc1ccc(NC(=O)CN2C(=O)S/C(=C\c3cccn3C)C2=O)cc1	none
CCOC(=O)c1c(NC(=O)CN(C)C2CCN(C)CC2)sc(C(=O)Nc2ccccc2)c1C	none
CN(C)c1ccc(C(=O)OCC(=O)Nc2ccc(S(N)(=O)=O)cc2)cc1	ZTA counter 44, EBNA-1 inhibitor 34
COc1cc(CNCc2ccc(OC)c(OC)c2OC)cc(OC)c1	LANA-H2A inh 37
COCCCNC(=O)CN(c1cc(OC)ccc1OC)S(=O)(=O)c1ccccc1	LANA-H2A inh 19
CCCCNC(=O)c1ccc(Cn2c(=S)[nH]c3c([nH]c4ccc(OC)cc43)c2=O)cc1	A1 inh 50.9
CC(Oc1ccccc1)c1ccnc2nc(/N=C/N(C)C)nn12 (stereo not drawn)	none
CN1/C(=C\C(=O)C[n+]2ccc3ccccc3c2)C(C)(C)c2ccccc21	none (no result: LANA-H2A inh, ZTA counter, EBNA-1 inhibitor, A1 inh)
COc1ccc(S(=O)(=O)N2CCOC2CNC(=O)C(=O)NCc2ccccc2OC)cc1 (stereo not drawn)	LANA-H2A inh 99.9
CC(=O)c1ccc(NS(=O)(=O)c2c(C)cc(C)cc2C)cc1	LANA-H2A inh 18.7
COc1ccc(-c2csc(NC(=O)C3COc4ccccc4O3)n2)cc1OC (stereo not drawn)	none
Cc1cccc(N=C2NC(=O)/C(=C\c3cccs3)S2)c1	none
C=CCNC(=S)N1CCC(C(=O)c2ccc(Cl)cc2)CC1	none
CCN(CC)c1ccc2cc(S(=O)(=O)c3ccc(Cl)cc3)c(=O)oc2c1	LANA-H2A inh 39
C/C(CC(=O)Nc1ccc(F)cc1F)=N\NC(=O)C(=O)N1CCCCC1	none (no result: HNF4A DNA FP, CSN inh)
O=C(N/N=C/c1cccnc1)c1ccccc1Cl	none
COc1ccc(S(=O)(=O)N2CCC(C(=O)NCCC(=O)NCc3ccncc3)CC2)cc1	none
COc1ccc(C(=O)C2CCN(CC(=O)Nc3ccc(OC)cc3OC)CC2)cc1	LANA-H2A inh 19
O=C(c1ccc([N+](=O)[O-])s1)N1CCCc2ccccc21	none
Nc1c(C(=O)c2ccc(Cl)cc2)sc2nsc(SCCN3CCOCC3)c12	CSN inh 37.6
COc1cc(OC)cc(C(=O)NC(C(=O)Nc2ccc3c(c2)OCO3)C(C)C)c1 (stereo not drawn)	LANA-H2A inh 11 (no result: EBNA-1 inhibitor)
CCOc1cc(/C=C2\SC(=S)N(NS(=O)(=O)c3ccc(C)cc3)C2=O)ccc1O	none
COc1cc(NC(=O)COc2cc3oc(=O)cc(C)c3cc2Cl)cc(OC)c1OC	LANA-H2A inh 15
O=C(COC(=O)/C=C/c1ccc([N+](=O)[O-])cc1)Nc1ccc(F)cc1	CSN inh 42 (no result: EBNA-1 inhibitor)
C=CCNc1nc(NCCOC)c2sc(-c3ccccc3)cc2n1	none (no result: LANA-H2A inh, ZTA counter, EBNA-1 inhibitor, A1 inh)
O=C(Nc1ccnn1C1CCN(C(=O)c2ccc(C(F)(F)F)cc2)CC1)C1CC1	none
C=CCCC(=O)N1C[C@H]2CON(C)[C@H]2C[C@H]1c1ccccc1Br	none (no result: LANA-H2A inh, ZTA counter, EBNA-1 inhibitor, A1 inh)
Nc1c(C(=O)c2ccccc2)sc2nsc(SCCN3CCCC3)c12	HNF4A DNA FP 37.9
COc1ccc(S(=O)(=O)N2CCC(C(=O)NC3CCCC3)CC2)cc1OC	LANA-H2A inh 16.0 (no result: ZTA counter, EBNA-1 inhibitor)
O=C(CSc1nc2ccccc2c(=O)n1-c1ccccc1)c1c[nH]c2ccccc12	EBNA-1 inhibitor 37
Cc1c(CCOC(=O)C23CC4(C)CC(C)(CC(C)(C4)C2)C3)sc[n+]1CC(=O)c1ccccc1	HNF4A DNA FP 81
CCN1C(=O)/C(=C/N(C)c2ccccc2)OC1=S	none
CCN(c1cccc(C)c1)S(=O)(=O)c1ccc(-n2cccn2)cc1	none
O=C(Nc1ccccc1C(=O)N1CCCC1)c1ccc(Cl)cc1Cl	LANA-H2A inh 18
CCOC(=O)C1CCCN(C(=O)c2[nH]c(C(F)(F)F)nc2-c2ccccc2)C1 (stereo not drawn)	none (no result: LANA-H2A inh, ZTA counter, EBNA-1 inhibitor, A1 inh)
Oc1ccccc1CNc1cnc2ccccc2c1	LANA-H2A inh 20
COc1ccc(NC(=O)CN(C)S(=O)(=O)c2ccccc2)c([N+](=O)[O-])c1	HNF4A DNA FP 39.4
O=C(O)c1cc(-c2ccc(/C=C3/SC(=S)N(Cc4ccccc4)C3=O)o2)ccc1Cl	none (no result: LANA-H2A inh, ZTA counter, EBNA-1 inhibitor, A1 inh)
Cc1c(NC(=O)NC(=O)c2ccc(F)cc2)c(=O)n(-c2ccccc2)n1C	none
O=C(NC1CCCCC1)NC1(C(=O)N2CCN3CCCC3C2)CCCCC1 (stereo not drawn)	LANA-H2A inh 29
